How the values were obtained:
[1] = tested on: L1210; test: In vitro cytotoxicity of compounds were determined on murine leukemia cell line (L1210).; assay type: functional, cell-based; conditions: Mus musculus
Outline: (§1)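 Cells were cultured with or without compound for 48 h at 37 °C in a 5% CO2–95% air atmosphere. Portions were then counted for proliferation and viability by trypan blue dye exclusion. IC50 was taken from the remaining viable cell number.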

[2] = tested on: L929; test: In vitro cytotoxicity of compounds were determined on mouse fibroblast (L929 TK-).; assay type: functional, cell-based; outline: as §1
[3] = tested on: CCRF-CEM; test: In vitro cytotoxicity of compounds were determined on Inhibition of human leukemia cell line(CCRF-CEM).; assay type: functional, cell-based
Outline: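 CCRF-CEM cells, or a CEM-TK⁻ variant with less than 1% of wild-type thymidine kinase activity, were grown in RPMI 1640 with 20% heat-inactivated FBS, penicillin, streptomycin and 0.5% human IL-2. Cells were cultured with or without compound for 48 h at 37 °C in 5% CO2. Proliferation and viability were then counted by trypan blue dye exclusion.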

[4] = target: T1, Thymidylate synthase (Mus musculus, UniProt P07607); test: Inhibition of cellular thymidylate synthase activity of mouse fibroblast (L929 TK-) in permeabilised cells.; assay type: cell-based
T1 sequence (P07607 whole entry): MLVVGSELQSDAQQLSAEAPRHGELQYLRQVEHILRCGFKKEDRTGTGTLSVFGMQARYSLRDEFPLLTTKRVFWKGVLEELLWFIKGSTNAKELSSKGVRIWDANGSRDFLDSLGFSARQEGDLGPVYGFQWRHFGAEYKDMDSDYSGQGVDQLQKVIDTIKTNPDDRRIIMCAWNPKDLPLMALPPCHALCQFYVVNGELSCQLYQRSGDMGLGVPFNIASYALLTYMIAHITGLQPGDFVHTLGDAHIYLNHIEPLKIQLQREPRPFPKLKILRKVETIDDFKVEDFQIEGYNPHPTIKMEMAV
Outline: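 L929 TK⁻ cells were permeabilized with high-molecular-weight dextran sulfate. Intracellular thymidylate synthase activity was then measured in situ by tritium release, and IC50 values were determined.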

[5] = target: T1, Thymidylate synthase; test: Inhibition of cellular thymidylate synthase activity of mouse fibroblast (L929 TK-) in intact cells.; assay type: cell-based
[6] = target: T1, Thymidylate synthase; test: Inhibition of cellular thymidylate synthase activity of murine leukemia cell line (L1210) in intact cells.; assay type: cell-based
[7] = tested on: CEM-TK(-); test: In vitro cytotoxicity of compounds were determined on Inhibition of human leukemia cell line (CEM-TK)
[8] = target: T1, Thymidylate synthase; test: Inhibition of cellular thymidylate synthase activity of murine leukemia cell line (L1210) in permeabilised cells.; assay type: cell-based
[9] = target: T1, Thymidylate synthase; test: Inhibition of cellular thymidylate synthase activity of mouse fibroblast (L929 TK-) in permeabilised cells; assay type: cell-based
[10] = tested on: L929 TK- (Mus musculus); test: In vitro cytotoxicity of compounds were determined on murine fibroblast cell line (L929 TK-) in.
[11] = tested on: CEM-TK(-) (Homo sapiens); test: In vitro cytotoxicity of compounds were determined on human leukemia cells (CEM-TK-).

| Compound | IC50 [1] | IC50 [2] | IC50 [3] | IC50 [4] | IC50 [5] | IC50 [6] | IC50 [7] | IC50 [8] | IC50 [9] | IC50 [10] | IC50 [11] |
| --- | --- | --- | --- | --- | --- | --- | --- | --- | --- | --- | --- |
| O=c1[nH]c(=O)n([C@H]2C[C@H](O)[C@@H](COP(=O)(O)O)O2)cc1F [5-FLUORODEOXYURIDYLATE] | 0.015 µM | 6.8 µM | 0.0055 µM | – | – | – | – | – | – | – | – |
| O=c1[nH]c(=O)n([C@H]2C[C@H](O)[C@@H](CO)O2)cc1F [FLOXURIDINE] | 0.012 µM | 7.7 µM | 0.002 µM | 11 µM | 7.3 µM | 0.043 µM | 66.3 µM | 59 µM | – | – | – |
| COC(=O)[C@H](Cc1ccccc1)NP(=O)(O)OCC1OC(n2cc(F)c(=O)[nH]c2=O)CC1O (some centres undefined) | 0.41 µM | 200 µM | 0.32 µM | – | > 1000 µM | 21 µM | 86.5 µM | 5 µM | 1.1 µM | – | – |
| Nc1ccn([C@@H]2O[C@H](CO)[C@@H](O)[C@@H]2O)c(=O)n1 [CYTARABINE] | – | – | 0.09 µM | – | – | – | – | – | – | – | – |
| COC(=O)[C@@H](NP(=O)(O)OC[C@H]1O[C@@H](n2cc(F)c(=O)[nH]c2=O)C[C@@H]1O)C1C=Nc2ccccc21 (some centres undefined) | 0.4 µM | – | 0.32 µM | – | 0.67 µM | 12 µM | – | 2.3 µM | > 1000 µM | 240 µM | 58.1 µM |
| Nc1ccn([C@@H]2O[C@H](COP(=O)(O)O)[C@@H](O)[C@H]2O)c(=O)n1 | – | – | 0.1 µM | – | – | – | – | – | – | – | – |

Reference: ChEMBL document CHEMBL1129397, “Synthesis and biological activity of aromatic amino acid phosphoramidates of 5-fluoro-2'-deoxyuridine and 1-beta-arabinofuranosylcytosine: evidence of phosphoramidase activity” (J Med Chem, 1996)
